In ChEMBL document CHEMBL1157295, “Polyacylated oligosaccharides from medicinal Mexican morning glory species as antibacterials and inhibitors of multidrug resistance in Staphylococcus aureus” (2006):
In brackets after ≈: the same amount, converted by molar mass.

Assays:
Type in all cases: functional
[1] = system: Staphylococcus aureus; assay: Antimicrobial activity against TetK multidrug efflux pump possessing Staphylococcus aureus XU-212 by standard microdilution method
Procedure, shortened: (§1)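 Broth microdilution per NCCLS guidelines, at least in duplicate, in cation-adjusted Mueller-Hinton broth (20 mg/L Ca2+, 10 mg/L Mg2+). Strains were grown first on nutrient agar. Inoculum of 5 × 10^5 cfu was set in 0.9% saline against a McFarland standard. Compounds were dissolved in DMSO and given as 2-fold serial dilutions, final 1–512 µg/mL, with at most 3.125% v/v DMSO. MIC is the lowest concentration showing no visible growth.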

[2] = system: Staphylococcus aureus; assay: Antimicrobial activity against epidemic methicillin-resistant Staphylococcus aureus 15 by standard microdilution method
Procedure, shortened: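 Broth microdilution following NCCLS guidelines, at least in duplicate, against EMRSA-15 (mecA) precultured on nutrient agar. Medium was cation-adjusted Mueller-Hinton broth with 20 mg/L Ca2+ and 10 mg/L Mg2+. Inoculum was 5 × 10^5 cfu in 0.9% saline, set against a McFarland standard. Compounds were dissolved in DMSO (final ≤3.125% v/v) and tested at 1–512 µg/mL in 2-fold series. MIC was the lowest concentration with no visible growth.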

[3] = system: Staphylococcus aureus; assay: Antimicrobial activity against Staphylococcus aureus ATCC 25923 by standard microdilution method; procedure, shortened: as §1
[4] = system: Staphylococcus aureus; assay: Antimicrobial activity against Staphylococcus aureus ATCC 6538
[5] = system: Mycobacterium tuberculosis; assay: Antimicrobial activity against Mycobacterium tuberculosis

Structure (SMILES) | MIC [1] [µg/mL] | MIC [2] [µg/mL] | MIC [3] [µg/mL] | MIC [4] [µg/mL] | MIC [5] [µg/mL]
CCn1cc(C(=O)O)c(=O)c2cc(F)c(N3CCNCC3)cc21 [NORFLOXACIN] | 16 (≈ 50.1 µM) | 0.5 (≈ 1.57 µM) | 2 (≈ 6.26 µM) | – | –
C/C=C(\C)C(=O)O[C@H]1[C@H](O)[C@@H](O)[C@H](O[C@@H]2[C@H]3OC(=O)CCCCCCCCC[C@H](CCCCC)O[C@@H]4O[C@H](C)[C@@H](O)[C@H](O)[C@H]4O[C@@H]4O[C@H](CO)[C@@H](OC(=O)[C@H](C)[C@@H](C)O)[C@H](O)[C@H]4O[C@H](O[C@H]2C)[C@@H]3OC(=O)[C@@H](C)CC)O[C@@H]1C [ORIZABIN IX] | > 512 | 256 (≈ 228 µM) | > 512 | – | –
C/C=C(\C)C(=O)O[C@H]1[C@H](O)[C@@H](O)[C@H](O[C@@H]2[C@H]3OC(=O)CCCCCCCCC[C@H](CCCCC)O[C@@H]4O[C@H](C)[C@@H](O)[C@H](O)[C@H]4O[C@@H]4O[C@H](COC(=O)[C@@H](C)[C@H](C)O)[C@@H](O)[C@H](O)[C@H]4O[C@H](O[C@H]2C)[C@@H]3OC(=O)C(C)C)O[C@@H]1C [ORIZABIN XIII] | 32 (≈ 28.9 µM) | 8 (≈ 7.22 µM) | 8 (≈ 7.22 µM) | – | –
C/C=C(\C)C(=O)O[C@H]1[C@H](O)[C@@H](O)[C@H](O[C@@H]2[C@H]3OC(=O)CCCCCCCCC[C@H](CCCCC)O[C@@H]4O[C@H](C)[C@@H](O)[C@H](O)[C@H]4O[C@@H]4O[C@H](COC(=O)[C@H](C)[C@@H](C)O)[C@@H](O)[C@H](O)[C@H]4O[C@H](O[C@H]2C)[C@@H]3OC(=O)C(C)C)O[C@@H]1C [ORIZABIN XII] | > 512 | 512 (≈ 462 µM) | > 512 | – | –
C/C=C(\C)C(=O)O[C@H]1[C@H](O)[C@@H](O)[C@H](O[C@@H]2[C@H]3OC(=O)CCCCCCCCC[C@H](CCCCC)O[C@@H]4O[C@H](C)[C@@H](O)[C@H](O)[C@H]4O[C@@H]4O[C@H](COC(=O)[C@@H](C)CC)[C@@H](O)[C@H](O)[C@H]4O[C@H](O[C@H]2C)[C@@H]3OC(=O)[C@H](C)[C@@H](C)O)O[C@@H]1C [ORIZABIN XIV] | 64 (≈ 57.1 µM) | 8 (≈ 7.13 µM) | 16 (≈ 14.3 µM) | – | –
CCCCC[C@H]1CCCCCCCCCC(=O)O[C@@H]2[C@@H](O[C@@H]3O[C@H](C)[C@@H](OC(=O)[C@@H](C)CC)[C@H](O)[C@H]3O)[C@H](C)O[C@@H](O[C@H]3[C@H](O[C@H]4[C@H](O1)O[C@H](C)[C@@H](O)[C@@H]4O)O[C@H](COC(=O)[C@@H](C)CC)[C@@H](O)[C@@H]3O)[C@@H]2OC(=O)[C@@H](C)[C@H](C)O [ORIZABIN XIX] | 512 (≈ 456 µM) | 256 (≈ 228 µM) | 128 (≈ 114 µM) | – | –
C/C=C(\C)C(=O)O[C@H]1[C@H](O)[C@@H](O)[C@H](O[C@@H]2[C@H]3OC(=O)CCCCCCCCC[C@H](CCCCC)O[C@@H]4O[C@H](C)[C@@H](O)[C@H](O)[C@H]4O[C@@H]4O[C@H](COC(=O)C(C)C)[C@@H](O)[C@H](O)[C@H]4O[C@H](O[C@H]2C)[C@@H]3OC(=O)[C@@H](C)[C@H](C)O)O[C@@H]1C [ORIZABIN XI] | 32 (≈ 28.9 µM) | 4 (≈ 3.61 µM) | 16 (≈ 14.4 µM) | – | –
CCCCC[C@H]1CCCCCCCCCC(=O)O[C@@H]2[C@@H](O[C@@H]3O[C@H](C)[C@@H](OC(=O)[C@@H](C)CC)[C@H](O)[C@H]3O)[C@H](C)O[C@@H](O[C@H]3[C@H](O[C@H]4[C@H](O1)O[C@H](C)[C@@H](O)[C@@H]4O)O[C@H](COC(=O)[C@@H](C)CC)[C@@H](O)[C@@H]3O)[C@@H]2OC(=O)[C@H](C)[C@@H](C)O [ORIZABIN XVIII] | 64 (≈ 57 µM) | 64 (≈ 57 µM) | 32 (≈ 28.5 µM) | – | –
C/C=C(\C)C(=O)O[C@H]1[C@H](O)[C@@H](O)[C@H](O[C@@H]2[C@H]3OC(=O)CCCCCCCCC[C@H](CCCCC)O[C@@H]4O[C@H](C)[C@@H](O)[C@H](O)[C@H]4O[C@@H]4O[C@H](COC(=O)[C@@H](C)[C@H](C)O)[C@@H](O)[C@H](O)[C@H]4O[C@H](O[C@H]2C)[C@@H]3OC(=O)[C@@H](C)CC)O[C@@H]1C [ORIZABIN XVII] | 32 (≈ 28.5 µM) | 8 (≈ 7.13 µM) | 8 (≈ 7.13 µM) | – | –
C/C=C(\C)C(=O)O[C@H]1[C@H](O)[C@@H](O)[C@H](O[C@@H]2[C@H]3OC(=O)CCCCCCCCC[C@H](CCCCC)O[C@@H]4O[C@H](C)[C@@H](O)[C@H](O)[C@H]4O[C@@H]4O[C@H](COC(=O)[C@H](C)[C@@H](C)O)[C@@H](O)[C@H](O)[C@H]4O[C@H](O[C@H]2C)[C@@H]3OC(=O)[C@@H](C)CC)O[C@@H]1C [ORIZABIN XVI] | 128 (≈ 114 µM) | 8 (≈ 7.13 µM) | 8 (≈ 7.13 µM) | – | –
C/C=C(\C)C(=O)O[C@H]1[C@H](O)[C@@H](O)[C@H](O[C@@H]2[C@H]3OC(=O)CCCCCCCCC[C@H](CCCCC)O[C@@H]4O[C@H](C)[C@@H](O)[C@H](O)[C@H]4O[C@@H]4O[C@H](COC(=O)[C@@H](C)CC)[C@@H](O)[C@H](O)[C@H]4O[C@H](O[C@H]2C)[C@@H]3OC(=O)[C@@H](C)[C@H](C)O)O[C@@H]1C [ORIZABIN XV] | 512 (≈ 457 µM) | 16 (≈ 14.3 µM) | 128 (≈ 114 µM) | – | –
CCCCC[C@H]1CCCCCCCCCC(=O)O[C@@H]2[C@@H](O[C@@H]3O[C@H](C)[C@@H](OC(=O)[C@@H](C)CC)[C@H](O)[C@H]3O)[C@H](C)O[C@@H](O[C@H]3[C@H](O[C@H]4[C@H](O1)O[C@H](C)[C@@H](O)[C@@H]4O)O[C@H](COC(=O)[C@@H](C)[C@H](C)O)[C@@H](O)[C@@H]3O)[C@@H]2OC(=O)[C@@H](C)CC [ORIZABIN XXI] | 64 (≈ 57 µM) | 16 (≈ 14.2 µM) | 8 (≈ 7.12 µM) | – | –
CCCCC[C@H]1CCCCCCCCCC(=O)O[C@@H]2[C@@H](O[C@@H]3O[C@H](C)[C@@H](OC(=O)[C@@H](C)CC)[C@H](O)[C@H]3O)[C@H](C)O[C@@H](O[C@H]3[C@H](O[C@H]4[C@H](O1)O[C@H](C)[C@@H](O)[C@@H]4O)O[C@H](COC(=O)[C@H](C)[C@@H](C)O)[C@@H](O)[C@@H]3O)[C@@H]2OC(=O)[C@@H](C)CC [ORIZABIN XX] | > 512 | 32 (≈ 28.5 µM) | 64 (≈ 57 µM) | – | –
C/C=C(\C)C(=O)O[C@H]1[C@H](O)[C@@H](O)[C@H](O[C@@H]2[C@H]3OC(=O)CCCCCCCCC[C@H](CCCCC)O[C@@H]4O[C@H](C)[C@@H](O)[C@H](O)[C@H]4O[C@@H]4O[C@H](COC(=O)C(C)C)[C@@H](O)[C@H](O)[C@H]4O[C@H](O[C@H]2C)[C@@H]3OC(=O)[C@H](C)[C@@H](C)O)O[C@@H]1C [ORIZABIN X] | 32 (≈ 28.9 µM) | 4 (≈ 3.61 µM) | 16 (≈ 14.4 µM) | – | –
CCCCC[C@H]1CCCCCCCCCC(=O)O[C@@H]2[C@@H](O[C@@H]3O[C@H](C)[C@@H](O)[C@H](O)[C@H]3O)[C@H](C)O[C@@H](O[C@H]3[C@H](O[C@H]4[C@H](O1)O[C@H](C)[C@@H](O)[C@@H]4O)O[C@H](CO)[C@@H](O)[C@@H]3O)[C@@H]2OC(=O)[C@@H](C)CC [SCAMMONIN II] | 512 (≈ 545 µM) | 128 (≈ 136 µM) | 256 (≈ 273 µM) | – | –
C/C=C(\C)C(=O)O[C@H]1[C@H](O)[C@@H](O)[C@H](O[C@@H]2[C@H]3OC(=O)CCCCCCCCC[C@H](CCCCC)O[C@@H]4O[C@H](C)[C@@H](O)[C@H](O)[C@H]4O[C@@H]4O[C@H](CO)[C@@H](O)[C@H](O)[C@H]4O[C@H](O[C@H]2C)[C@@H]3OC(=O)[C@@H](C)CC)O[C@@H]1C [SCAMMONIN I] | 128 (≈ 125 µM) | 32 (≈ 31.3 µM) | 32 (≈ 31.3 µM) | – | –
CN(C)[C@@H]1C(O)=C(C(N)=O)C(=O)[C@@]2(O)C(O)=C3C(=O)c4c(O)cccc4[C@@](C)(O)[C@H]3C[C@@H]12 [TETRACYCLINE] | 64 (≈ 144 µM) | 0.15 (≈ 0.338 µM) | 0.08 (≈ 0.18 µM) | – | –
CCCCC[C@H]1CCCCCCCCCC(=O)O[C@H]2[C@H](O)[C@@H](CO)O[C@@H](O[C@H]3[C@H](O1)O[C@H](C)[C@H](O)[C@@H]3O)[C@@H]2O[C@@H]1O[C@@H](C)[C@H](OC(=O)[C@@H](C)CC)[C@@H](O[C@@H]2O[C@@H](C)[C@H](O)[C@@H](O)[C@H]2O)[C@H]1OC(=O)[C@@H](C)CC [TRICOLORIN A] | 8 (≈ 7.82 µM) | 4 (≈ 3.91 µM) | 16 (≈ 15.6 µM) | 1 (≈ 0.977 µM) | 16 (≈ 15.6 µM)
CCCCC[C@H]1CCCCCCCCCC(=O)O[C@H]2[C@H](O[C@H]3[C@H](O[C@H]4[C@H](O1)O[C@H](C)[C@H](O)[C@@H]4O)O[C@H](CO)[C@@H](O)[C@@H]3O)O[C@H](C)[C@@H](O)[C@@H]2O [TRICOLORIN F] | > 512 | > 512 | > 512 | – | –
CCCCC[C@H](CCCCCCCCCC(=O)OC[C@H]1O[C@H]2O[C@H]3[C@H](O[C@@H](CCCCC)CCCCCCCCCC(=O)O[C@H]4[C@H](O[C@@H]2[C@@H](O)[C@@H]1O)O[C@H](C)[C@@H](O)[C@@H]4O)O[C@H](C)[C@H](O)[C@@H]3O)O[C@@H]1O[C@H](C)[C@H](O)[C@H](O)[C@H]1O[C@@H]1O[C@H](CO)[C@@H](O)[C@H](O)[C@H]1O[C@@H]1O[C@H](C)[C@@H](O)[C@H](O)[C@H]1O [TRICOLORIN J] | > 256 | > 256 | > 256 | – | –
